Published values gathered from unrelated publications.
Each line is one published result; the experiments were not run side by side.
Cell line: MDA-MB-231
Effect on: cell growth or viability

`COc1cc2c3c(n(CCCN4CCOCC4)c(=O)c2cc1OC)-c1nc2c(cc1C3=O)OCO2` gave an IC50 of over 2 µM (MTS; 72 h).
For `O=C(C=Cc1ccccc1)Nc1cccc(-c2ccnc(N3CCC(CO)CC3)c2)c1`, the inhibition was 67.4% (MTT; 5 µM).
For `O=C(O)c1cccnc1Nc1cccc(C(F)(F)F)c1`, the GI50 was over 30 µM (SRB; 48 h).
The IC50 of `COc1cc2c3c(n(CCCNCCO)c(=O)c2cc1OC)-c1nc2c(cc1C3=O)OCO2` is reported as 0.806 µM (MTS; 72 h).
`C[C@@H]1CC[C@@H]([C@](C)(O)CNCc2cccc(F)c2)[C@H](OCc2ccccc2)C1` gave an inhibition of 96.1% (MTT; 30 µM, 72 h).
`C=CC(=O)c1cccnc1Nc1cc(C(F)(F)F)ccc1OC` gave a GI50 of 10.5 µM (SRB; 48 h).
`CCc1c(C)c2ccc(OCC(=O)NN=Cc3ccc([N+](=O)[O-])cc3)cc2oc1=O` has a viability of 17.3% (MTT; 250 µg/mL).
The inhibition of `COc1ccccc1CNC[C@@](C)(O)[C@@H]1CC[C@@H](C)C[C@H]1OCc1ccccc1` is reported as 87.6% (MTT; 30 µM, 72 h).
With `O=[N+]([O-])c1ccc2c(c1)S(=O)(=O)C=C2` the IC50 was 1.3 µM (ATP luminescence; 72 h).
The inhibition of `O=C(C=Cc1cccc(F)c1)Nc1cc(-c2ccnc(N3CCC(O)CC3)c2)ccn1` is reported as 78.3% (MTT; 5 µM).
`C[C@@H]1CC[C@@H]([C@](C)(O)Cn2cnc3ccccc32)[C@H](OCc2ccccc2)C1` has an inhibition of 83.2% (MTT; 30 µM, 72 h).
With `Nc1ccccc1NC(=O)c1ccc(CNc2ccc(NC3=C(Cl)C(=O)c4cccnc4C3=O)cc2)cc1` the IC50 was 1.07 µM (MTT; 48 h).
With `CCc1c(C)c2ccc(OCC=Cc3ccccc3)c(C)c2oc1=O` the viability was 87.1% (MTT; 125 µg/mL).
The inhibition of `C[C@@H]1CC[C@@H]([C@](C)(O)CNCc2ccccc2)[C@H](OCc2ccccc2)C1` is reported as 78.9% (MTT; 30 µM, 72 h).
`O=C(C=Cc1ccccc1)Nc1cc(-c2ccnc(N3CCC(O)CC3)c2)ccn1` has an inhibition of 80.3% (MTT; 5 µM).
For `COc1ccc(CNC[C@](O)(COCc2ccc(F)cc2)[C@@H]2CC[C@@H](C)C[C@H]2OCc2ccc(F)cc2)cc1`, the inhibition was 99.6% (MTT; 10 µM, 72 h).
With `CC(=NNC(=O)COc1ccc2c(C)c(Cc3ccccc3)c(=O)oc2c1C)c1ccc(Br)cc1` the viability was 48.2% (MTT; 31.25 µg/mL).
`C=CC(=O)NC1CCN(c2ncc3ncnc(Nc4ccc(Oc5ccc6c(c5)ncn6C)c(C)c4)c3n2)CC1` gave an EC50 of 0.328 µM.
With `C[C@@H]1CC[C@@H]([C@@](O)(CNCc2cccc3ccccc23)COCc2ccccc2)[C@H](OCc2ccccc2)C1` the inhibition was 91.2% (MTT; 30 µM, 72 h).
The GI50 of `O=C(O)c1ccccc1Nc1cccc(C(F)(F)F)c1` is reported as over 30 µM (SRB; 48 h).
`C[C@@H]1CC[C@@H]([C@@](O)(CNCc2ccccc2)COCc2ccc(F)cc2)[C@H](OCc2ccc(F)cc2)C1` gave an inhibition of 97.9% (MTT; 10 µM, 72 h).
`CCc1c(C)c2ccc(OCC(=O)NNC(=S)Nc3ccccc3)c(C)c2oc1=O` gave a viability of 4.23% (MTT; 500 µg/mL).
`Cc1cc(NC(=O)C=Cc2ccccc2)cc(-c2ccnc(N3CCC(CO)CC3)c2)c1` has an inhibition of 59.8% (MTT; 5 µM).
With `C=CCNC(=S)NNC(=O)COc1ccc2c(C)c(CC)c(=O)oc2c1C` the viability was 3% (MTT; 500 µg/mL).
`O=C(C=Cc1ccccc1)Nc1cc(-c2ccnc(N3CCOCC3)c2)ccn1` gave an IC50 of 0.0729 µM (MTT; 72 h).
`CCNC(=S)NNC(=O)COc1ccc2c(C)c(CC)c(=O)oc2c1C` gave a viability of 9.96% (MTT; 500 µg/mL).
With `O=C(CCc1ccccc1)Nc1cc(-c2ccnc(N3CCC(O)CC3)c2)ccn1` the inhibition was 78.9% (MTT; 5 µM).
The IC50 of `O=C(NO)c1ccc(CNc2ccc(NC3=C(Cl)C(=O)c4cccnc4C3=O)cc2)cc1-c1ccccc1` is reported as 2.5 µM (MTT; 48 h).
For `O=C(/C=C/c1ccc(F)cc1)Nc1cc(-c2ccnc(N3CCC(O)CC3)c2)ccn1`, the inhibition was 63% (MTT; 5 µM).
With `C#Cc1nc(C2=C(C)C(O)CC2)cs1` (centres unmarked) the CC50 was 3.2 µM.
With `C=C(COCc1ccccc1)[C@@H]1CC[C@@H](C)C[C@H]1OCc1ccccc1` the inhibition was 28.1% (MTT; 30 µM, 72 h).
For `Cc1cc(NC(=O)C=Cc2ccccc2)cc(-c2ccnc(N3CCC(O)CC3)c2)c1`, the inhibition was 55% (MTT; 5 µM).
